In ChEMBL document CHEMBL1629494, “New amino acid esters of salicylanilides active against MDR-TB and other microbes” (Eur J Med Chem, 2010):
Converted amounts (≈) assume the structure as drawn.

Key:
Trichosporon beigelii [1] = assay: Antifungal activity against Trichosporon beigelii 1188 after 48 hrs by broth microdilution method; assay type: functional; conditions: Trichosporon beigelii, 1188, 48 h
Escherichia coli [2] = assay: Antibacterial activity against Escherichia coli CCM 4517 after 48 hrs by broth microdilution method; assay type: functional; conditions: CCM 4517, 48 h
In short: (§1)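 Broth microdilution following […], with twofold compound dilutions in Mueller-Hinton bouillon. Incubated 24 and 48 h at 35 °C in the dark in a humid atmosphere. MIC (IC80) was taken as ≥80% growth reduction versus control, read visually and photometrically.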

Klebsiella pneumoniae [3] = assay: Antibacterial activity against Klebsiella pneumoniae D11750/08 after 24 hrs by broth microdilution method; assay type: functional; conditions: D11750/08, 24 h; in short: as §1
Mycobacterium kansasii [4] = assay: Antimycobacterial activity against Mycobacterium kansasii 235/80 after 14 days by micromethod; assay type: functional; conditions: 235/80, 336 h
In short: (§2)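 Micromethod in Sula semisynthetic medium, with compounds added as DMSO solutions at 1000, 500, 250, 125, 62, 32, 16, 8, 4, 2, 1, 0.5, 0.25. Inoculum dilutions: H37Rv 10^-3; M. avium 330/88 10^-5; M. kansasii 235/80 10^-4; M. kansasii 6509/96 10^-5. Incubated at 37 °C, read at 14 and 21 days, and at 7 days for M. kansasii. MIC was the lowest concentration inhibiting growth.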

Staphylococcus aureus [5] = assay: Antibacterial activity against Staphylococcus aureus CCM 4516/08 after 24 hrs by broth microdilution method; assay type: functional; conditions: CCM 4516/08, 24 h; in short: as §1
Klebsiella pneumoniae [6] = assay: Antibacterial activity against Klebsiella pneumoniae D11750/08 after 48 hrs by broth microdilution method; assay type: functional; conditions: D11750/08, 48 h; in short: as §1
Mycobacterium avium [7] = assay: Antimycobacterial activity against multidrug-resistant Mycobacterium avium 330/88 after 21 days by micromethod; assay type: functional; conditions: 330/88, 504 h; in short: as §2
[8] = tested on: Mycobacterium tuberculosis; assay: Antimycobacterial activity against Mycobacterium tuberculosis H37Rv 331/88 after 14 days by micromethod; assay type: functional; conditions: H37Rv 331/88, 336 h; in short: as §2
Staphylococcus aureus [9] = assay: Antibacterial activity against Staphylococcus aureus CCM 4516/08 after 48 hrs by broth microdilution method; assay type: functional; conditions: CCM 4516/08, 48 h; in short: as §1
Mycobacterium kansasii [10] = assay: Antimycobacterial activity against Mycobacterium kansasii 6509/96 after 7 days by micromethod; assay type: functional; conditions: 6509/96, 168 h; in short: as §2
[11] = tested on: Staphylococcus epidermidis; assay: Antibacterial activity against Staphylococcus epidermidis H6966/08 after 48 hrs by broth microdilution method; assay type: functional; conditions: H6966/08, 48 h; in short: as §1
Candida albicans [12] = assay: Antifungal activity against Candida albicans ATCC 44859 after 48 hrs by broth microdilution method; assay type: functional; conditions: ATCC 44859, 48 h
Enterococcus sp. [13] = assay: Antibacterial activity against Enterococcus sp. J14365/08 after 24 hrs by broth microdilution method; assay type: functional; conditions: J14365/08, 24 h; in short: as §1
Pichia kudriavzevii [14] = assay: Antifungal activity against Candida krusei E28 after 48 hrs by broth microdilution method; assay type: functional; conditions: E28, 48 h
Trichosporon beigelii [15] = assay: Antifungal activity against Trichosporon beigelii 1188 after 24 hrs by broth microdilution method; assay type: functional; conditions: Trichosporon beigelii, 1188, 24 h
Mycobacterium avium [16] = assay: Antimycobacterial activity against multidrug-resistant Mycobacterium avium 330/88 after 14 days by micromethod; assay type: functional; conditions: 330/88, 336 h; in short: as §2
Mycobacterium kansasii [17] = assay: Antimycobacterial activity against Mycobacterium kansasii 6509/96 after 14 days by micromethod; assay type: functional; conditions: 6509/96, 336 h; in short: as §2
Aspergillus fumigatus [18] = assay: Antifungal activity against Aspergillus fumigatus 231 after 24 hrs by broth microdilution method; assay type: functional; conditions: Aspergillus fumigatus, 231, 24 h
[19] = tested on: Mycobacterium tuberculosis; assay: Antimycobacterial activity against drug-sensitive Mycobacterium tuberculosis; assay type: functional
Staphylococcus aureus [20] = assay: Antibacterial activity against methicillin-resistant Staphylococcus aureus H5996/08 after 24 hrs by broth microdilution method; assay type: functional; conditions: H5996/08, 24 h; in short: as §1
Candida tropicalis [21] = assay: Antifungal activity against Candida tropicalis 156 after 48 hrs by broth microdilution method; assay type: functional; conditions: Candida tropicalis, 156, 48 h
Mycobacterium kansasii [22] = assay: Antimycobacterial activity against Mycobacterium kansasii; assay type: functional
Nakaseomyces glabratus [23] = assay: Antifungal activity against Candida glabrata 20/I after 24 hrs by broth microdilution method; assay type: functional
[24] = Selectivity index, ratio of IC50 for human PBMC to MIC for Mycobacterium tuberculosis H37Rv 331/88 after 14 days; assay type: functional
In short: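 SI = PBMC IC50 (MTT cytotoxicity) divided by the MIC against the named M. tuberculosis strain. MIC taken after 14 days of incubation at 37 °C by the micromethod.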

Candida albicans [25] = assay: Antifungal activity against Candida albicans ATCC 44859 after 24 hrs by broth microdilution method; assay type: functional; conditions: ATCC 44859, 24 h
Lichtheimia corymbifera [26] = assay: Antifungal activity against Absidia corymbifera 272 after 48 hrs by broth microdilution method; assay type: functional; conditions: Lichtheimia corymbifera, 272, 48 h
Staphylococcus aureus [27] = assay: Antibacterial activity against methicillin-resistant Staphylococcus aureus H5996/08 after 48 hrs by broth microdilution method; assay type: functional; conditions: H5996/08, 48 h; in short: as §1
PBMC = assay: Cytotoxicity against human PBMC after 24 hrs by MTT assay; assay type: cell-based
In short: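 Human peripheral blood mononuclear cells in RPMI-1640 with 10% fetal calf serum, 2 mM L-glutamine and gentamicin, 37 °C, 5% CO2. Seeded at 1.5–2.0 × 10⁵ cells/well. After 24 h, treated overnight in serum-free medium. Viability by MTT (2 mg/mL, 4 h); formazan dissolved in DMSO; OD540 minus OD620. Cytotoxicity % = [1 − OD treated/OD control] × 100; IC50 from dose-response curves. Four parallels, two independent experiments.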

[28] = tested on: Mycobacterium tuberculosis; assay: Antimycobacterial activity against Mycobacterium tuberculosis H37Rv 331/88 after 21 days by micromethod; assay type: functional; conditions: H37Rv 331/88, 504 h; in short: as §2
Enterococcus sp. [29] = assay: Antibacterial activity against Enterococcus sp. J14365/08 after 48 hrs by broth microdilution method; assay type: functional; conditions: J14365/08, 48 h; in short: as §1
Escherichia coli [30] = assay: Antibacterial activity against Escherichia coli CCM 4517 after 24 hrs by broth microdilution method; assay type: functional; conditions: CCM 4517, 24 h; in short: as §1
Mycobacterium kansasii [31] = assay: Antimycobacterial activity against Mycobacterium kansasii 235/80 after 21 days by micromethod; assay type: functional; conditions: 235/80, 504 h; in short: as §2
[32] = tested on: Staphylococcus epidermidis; assay: Antibacterial activity against Staphylococcus epidermidis H6966/08 after 24 hrs by broth microdilution method; assay type: functional; conditions: H6966/08, 24 h; in short: as §1
Candida tropicalis [33] = assay: Antifungal activity against Candida tropicalis 156 after 24 hrs by broth microdilution method; assay type: functional; conditions: Candida tropicalis, 156, 24 h
Mycobacterium kansasii [34] = assay: Antimycobacterial activity against Mycobacterium kansasii 235/80 after 7 days by micromethod; assay type: functional; conditions: 235/80, 168 h; in short: as §2
Mycobacterium kansasii [35] = assay: Antimycobacterial activity against Mycobacterium kansasii 6509/96 after 21 days by micromethod; assay type: functional; conditions: 6509/96, 504 h; in short: as §2
Nakaseomyces glabratus [36] = assay: Antifungal activity against Candida glabrata 20/I after 48 hrs by broth microdilution method; assay type: functional
[37] = Lipophilicity, log P of the compound; assay type: physicochemical; conditions: octanol/water
Aspergillus fumigatus [38] = assay: Antifungal activity against Aspergillus fumigatus 231 after 48 hrs by broth microdilution method; assay type: functional; conditions: Aspergillus fumigatus, 231, 48 h
Mycobacterium avium [39] = assay: Antimycobacterial activity against Mycobacterium avium; assay type: functional
Pichia kudriavzevii [40] = assay: Antifungal activity against Candida krusei E28 after 24 hrs by broth microdilution method; assay type: functional; conditions: E28, 24 h
[41] = tested on: Trichophyton mentagrophytes; assay: Antifungal activity against Trichophyton mentagrophytes after 48 hrs by broth microdilution method; assay type: functional
[42] = tested on: Trichophyton mentagrophytes; assay: Antifungal activity against Trichophyton mentagrophytes after 24 hrs by broth microdilution method; assay type: functional
Lichtheimia corymbifera [43] = assay: Antifungal activity against Absidia corymbifera 272 after 24 hrs by broth microdilution method; assay type: functional; conditions: Lichtheimia corymbifera, 272, 24 h

Question: For `CC(=O)N[C@@H](Cc1ccccc1)C(=O)Oc1ccc(Br)cc1C(=O)Nc1ccc(C(F)(F)F)cc1`, which MIC (Trichosporon beigelii [1]) is on record?
Answer: 31.2 µM (≈ 17.2 µg/mL)

Question: What about the MIC (Escherichia coli [2]) of the same compound?
Answer: 500 µM (≈ 275 µg/mL)

Question: And the MIC (Klebsiella pneumoniae [3])?
Answer: > 500 µM

Question: And the MIC (Mycobacterium kansasii [4])?
Answer: 2 µM (≈ 1.1 µg/mL)

Question: What about the MIC (Staphylococcus aureus [5]) of the same compound?
Answer: 3.9 µM (≈ 2.14 µg/mL)

Question: What about the MIC (Klebsiella pneumoniae [6]) of the same compound?
Answer: > 500 µM

Question: What about the MIC (Mycobacterium avium [7]) of the same compound?
Answer: 4 µM (≈ 2.2 µg/mL)

Question: What about the MIC [8] of the same compound?
Answer: 0.25 µM (≈ 0.137 µg/mL)

Question: And the MIC (Staphylococcus aureus [9])?
Answer: 31.2 µM (≈ 17.2 µg/mL)

Question: And the MIC (Mycobacterium kansasii [10])?
Answer: 1 µM (≈ 0.549 µg/mL)

Question: And the MIC [11]?
Answer: 62.5 µM (≈ 34.3 µg/mL)

Question: And the MIC (Candida albicans [12])?
Answer: 500 µM (≈ 275 µg/mL)

Question: What about the MIC (Enterococcus sp. [13]) of the same compound?
Answer: 15.6 µM (≈ 8.58 µg/mL)

Question: And the MIC (Pichia kudriavzevii [14])?
Answer: 125 µM (≈ 68.7 µg/mL)

Question: And the MIC (Trichosporon beigelii [15])?
Answer: 15.6 µM (≈ 8.58 µg/mL)

Question: What about the MIC (Mycobacterium avium [16]) of the same compound?
Answer: 4 µM (≈ 2.2 µg/mL)

Question: And the MIC (Mycobacterium kansasii [17])?
Answer: 2 µM (≈ 1.1 µg/mL)

Question: What about the MIC (Aspergillus fumigatus [18]) of the same compound?
Answer: 15.6 µM (≈ 8.58 µg/mL)

Question: And the MIC [19]?
Answer: 1 µM (≈ 0.549 µg/mL)

Question: What about the MIC (Staphylococcus aureus [20]) of the same compound?
Answer: 7.81 µM (≈ 4.29 µg/mL)

Question: And the MIC (Candida tropicalis [21])?
Answer: 250 µM (≈ 137 µg/mL)

Question: What about the MIC (Mycobacterium kansasii [22]) of the same compound?
Answer: 1 µM (≈ 0.549 µg/mL)

Question: What about the MIC (Nakaseomyces glabratus [23]) of the same compound?
Answer: 125 µM (≈ 68.7 µg/mL)

Question: And the “Selectivity Index” value [24]?
Answer: 194.8

Question: What about the MIC (Candida albicans [25]) of the same compound?
Answer: 31.2 µM (≈ 17.2 µg/mL)

Question: And the MIC (Lichtheimia corymbifera [26])?
Answer: 15.6 µM (≈ 8.58 µg/mL)

Question: What about the MIC (Staphylococcus aureus [27]) of the same compound?
Answer: 125 µM (≈ 68.7 µg/mL)

Question: What about the IC50 (PBMC) of the same compound?
Answer: 48.7 µM

Question: And the MIC [28]?
Answer: 0.5 µM (≈ 0.275 µg/mL)

Question: And the MIC (Enterococcus sp. [29])?
Answer: 125 µM (≈ 68.7 µg/mL)

Question: What about the MIC (Escherichia coli [30]) of the same compound?
Answer: 250 µM (≈ 137 µg/mL)

Question: And the MIC (Mycobacterium kansasii [31])?
Answer: 2 µM (≈ 1.1 µg/mL)

Question: What about the MIC [32] of the same compound?
Answer: 15.6 µM (≈ 8.58 µg/mL)

Question: What about the MIC (Candida tropicalis [33]) of the same compound?
Answer: 125 µM (≈ 68.7 µg/mL)

Question: And the MIC (Mycobacterium kansasii [34])?
Answer: 0.5 µM (≈ 0.275 µg/mL)

Question: What about the MIC (Mycobacterium kansasii [35]) of the same compound?
Answer: 2 µM (≈ 1.1 µg/mL)

Question: And the MIC (Nakaseomyces glabratus [36])?
Answer: 500 µM (≈ 275 µg/mL)

Question: And the logP [37]?
Answer: 5.19

Question: What about the MIC (Aspergillus fumigatus [38]) of the same compound?
Answer: 31.2 µM (≈ 17.2 µg/mL)

Question: And the MIC (Mycobacterium avium [39])?
Answer: 1 µM (≈ 0.549 µg/mL)

Question: What about the MIC (Pichia kudriavzevii [40]) of the same compound?
Answer: 15.6 µM (≈ 8.58 µg/mL)

Question: What about the MIC [41] of the same compound?
Answer: 7.81 µM (≈ 4.29 µg/mL)

Question: And the MIC [42]?
Answer: 3.9 µM (≈ 2.14 µg/mL)

Question: And the MIC (Lichtheimia corymbifera [43])?
Answer: 7.81 µM (≈ 4.29 µg/mL)
